Data on 53 compounds can be found in ChEMBL document CHEMBL1944597, “Synthesis and evaluation of non-basic inhibitors of urokinase-type plasminogen activator (uPA)” (Bioorg Med Chem, 2012).

The target of assay [1] is T1, Urokinase-type plasminogen activator (Homo sapiens, UniProt P00749). The assay can be described thus: Inhibition of human uPA using pyroGlu-Gly-Arg-p-NA.HCl as substrate preincubated for 15 mins prior substrate addition measured for 10 mins by spectrophotometry.
For the next assay, the target named is Plasminogen (Homo sapiens, UniProt P00747). The assay can be described thus: Inhibition of human plasma plasmin using pyroGlu-Pro-Arg-p-NA.HCl as substrate preincubated for 15 mins prior substrate addition measured for 10 mins by spectrophotometry. In outline: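 Plasmin from human plasma, about 5 mU, in Tris buffer pH 7.4, preincubated 15 min at 37 °C with inhibitor (0–250 µM final, DMSO stocks). […] Initial rate was read at 405 nm (0–0.25 AU within 10 min) at 37 °C. Assays ran in duplicate, and IC50 was the concentration halving activity.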

Assay [2] deals with Tissue-type plasminogen activator (Homo sapiens, UniProt P00750). The assay can be described thus: Inhibition of recombinant tPA using H-D-Ile-Pro-Arg-pNA.2HCl as substrate preincubated for 15 mins prior substrate addition measured for 10 mins by spectrophotometry. In outline: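 Recombinant tPA, about 5 mU, in Tris buffer pH 8.3, with inhibitor at 0–250 µM final from DMSO stocks, preincubated 15 min at 37 °C. […] Initial rate came from 405 nm absorbance (0–0.25 AU, 10 min) at 37 °C, measured in duplicate. IC50 was the inhibitor level reducing activity to 50%.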

The next assay addresses Prothrombin (Homo sapiens, UniProt P00734). Kind of assay: Inhibition of human plasma thrombin using pyroGlu-Pro-Arg-p-NA.HCl as substrate preincubated for 15 mins prior substrate addition measured for 10 mins by spectrophotometry. The essentials:
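Human plasma thrombin (about 5 mU) in Tris pH 8.3 was given a 15-min 37 °C preincubation with inhibitor at 0–250 µM final, from DMSO stocks. […] Absorbance at 405 nm gave the initial rate over 0–0.25 AU in 10 min, at 37 °C, in duplicate. IC50 was taken as 50% activity loss.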

Assay [3] deals with T1, Urokinase-type plasminogen activator. The assay can be described thus: Competitive inhibition of human uPA using pyroGlu-Gly-Arg-p-NA.HCl as substrate preincubated for 15 mins prior substrate addition measured for 10 mins by spectrophotometry. The essentials: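 Human uPA (about 1 mU) in 50 mM Tris pH 8.8 at 37 °C. […] Initial rate taken over 0–0.25 absorbance units in 10 min. Duplicates; IC50 is the concentration giving 50% activity.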

Assay [4] has the same target. The assay can be described thus: Non-competitive inhibition of human uPA using pyroGlu-Gly-Arg-p-NA.HCl as substrate preincubated for 15 mins prior substrate addition measured for 10 mins by spectrophotometry.

A value given as a limit tells only on which side of the number the result lay.

Plasminogen, sequence (P00747 97-580 limits assumed): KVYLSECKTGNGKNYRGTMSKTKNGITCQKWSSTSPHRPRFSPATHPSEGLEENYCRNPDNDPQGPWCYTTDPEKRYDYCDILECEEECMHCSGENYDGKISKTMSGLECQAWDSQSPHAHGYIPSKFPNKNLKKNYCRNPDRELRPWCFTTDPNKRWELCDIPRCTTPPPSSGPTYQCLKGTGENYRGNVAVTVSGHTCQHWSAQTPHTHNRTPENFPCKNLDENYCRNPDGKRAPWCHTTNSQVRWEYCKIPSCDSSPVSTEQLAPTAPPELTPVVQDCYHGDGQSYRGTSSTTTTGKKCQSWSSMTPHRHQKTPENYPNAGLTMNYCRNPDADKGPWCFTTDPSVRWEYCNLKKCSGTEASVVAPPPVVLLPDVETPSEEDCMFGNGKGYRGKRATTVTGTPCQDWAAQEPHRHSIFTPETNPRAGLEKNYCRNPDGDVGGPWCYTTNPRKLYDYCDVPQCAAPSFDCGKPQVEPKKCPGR
Plasminogen, sequence (P00747 581-810 limits assumed): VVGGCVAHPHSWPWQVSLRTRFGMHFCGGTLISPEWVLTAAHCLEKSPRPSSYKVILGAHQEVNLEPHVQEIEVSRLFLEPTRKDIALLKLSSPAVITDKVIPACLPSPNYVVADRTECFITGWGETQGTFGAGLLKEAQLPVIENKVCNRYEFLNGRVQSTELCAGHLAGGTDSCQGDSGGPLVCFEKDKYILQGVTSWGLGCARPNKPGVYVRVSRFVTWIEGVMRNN
Tissue-type plasminogen activator, sequence (P00750 whole entry): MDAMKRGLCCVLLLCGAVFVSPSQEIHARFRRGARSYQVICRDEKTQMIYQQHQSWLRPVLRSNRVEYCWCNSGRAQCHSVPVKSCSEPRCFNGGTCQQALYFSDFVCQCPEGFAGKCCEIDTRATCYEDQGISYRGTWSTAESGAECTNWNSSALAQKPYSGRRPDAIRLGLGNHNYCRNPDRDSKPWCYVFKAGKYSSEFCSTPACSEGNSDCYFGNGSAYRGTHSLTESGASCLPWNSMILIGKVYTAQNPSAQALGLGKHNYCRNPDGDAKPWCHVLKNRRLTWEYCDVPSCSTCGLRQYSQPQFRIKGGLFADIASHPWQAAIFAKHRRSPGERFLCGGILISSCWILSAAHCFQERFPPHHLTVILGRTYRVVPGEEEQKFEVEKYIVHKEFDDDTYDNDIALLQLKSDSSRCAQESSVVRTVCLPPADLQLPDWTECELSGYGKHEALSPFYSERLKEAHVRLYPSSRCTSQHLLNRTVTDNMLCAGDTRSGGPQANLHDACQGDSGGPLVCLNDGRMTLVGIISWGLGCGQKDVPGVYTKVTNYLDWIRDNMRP

For the compound `COC(=O)c1cccc(-c2ccc(NC(=O)c3ccc4cc(N)ccc4c3)cc2)c1`, the midpoint of inhibition in assay [1], the IC50, lay at 31 µM.
The same measure, in the same setting: then `COc1cccc(-c2ccc(NC(=O)c3ccc4ccccc4c3)cc2)c1`, with 9.8 µM.
With `COc1cccc(-c2ccc(NC(=O)c3ccc4cc(OC)ccc4c3)cc2)c1`, the IC50 was 4 µM in assay [1], 20 µM on Plasminogen, 21 µM in assay [2] and greater than 62 µM against Prothrombin.
In assay [1], `COc1cc(NC(=O)c2ccc3cc(C(N)=O)ccc3c2)cc(OC)c1` registered an IC50 of 30 µM.
Same read-out and setting: in the case of `COc1cccc(-c2ccc(NS(=O)(=O)c3ccc4cc(OC)ccc4c3)cc2)c1` it was 19 µM; in that of `COc1cccc(-c2ccc(NS(=O)(=O)c3ccc4ccccc4c3)cc2)c1`, 31 µM.
`COC(=O)c1cccc(-c2ccc(NC(=O)c3ccc4cc(C(=O)OC)ccc4c3)cc2)c1` gave an IC50 in assay [1] of 14 µM.
As to `COc1cc(NC(=O)c2ccc3cc(C(=N)N)ccc3c2)cc(OC)c1`, the IC50 was 2.6 µM in assay [1], 13 µM against Plasminogen, greater than 62 µM in assay [2] and greater than 62 µM against Prothrombin.
For the compound `CCOC(=O)N1CCN(C(=O)[C@H](Cc2cccc(C(=N)N)c2)NS(=O)(=O)c2c(C(C)C)cc(C(C)C)cc2C(C)C)CC1`, the Ki in assay [2] came out at 4.9 µM.
With `O=C(O)c1ccc2cc(C(=O)Nc3ccccc3)ccc2c1`, the IC50 in assay [1] was greater than 62 µM.
Compound `COc1ccc2cc(S(=O)(=O)Nc3ccc(-c4cccc(C(N)=O)c4)cc3)ccc2c1` showed an IC50 in assay [1] greater than 62 µM.
Still for that read-out and setting: then `COc1ccc(-c2ccc(NS(=O)(=O)c3ccc4cc(OC)ccc4c3)cc2OC)cc1`, with 8 µM.
For `COc1cccc(-c2ccc(NC(=O)c3ccc4cc(C(N)=O)ccc4c3)cc2)c1`, the IC50 in assay [1] was 2.9 µM; against Plasminogen, 12 µM; in assay [2], 5.7 µM; against Prothrombin it was greater than 62 µM.
With `COc1cccc(-c2ccc(NC(=O)c3ccc4cc(C#N)ccc4c3)cc2)c1`, the IC50 in assay [1] is 20 µM.
For `COC(=O)c1cccc(-c2ccc(NS(=O)(=O)c3ccc4ccccc4c3)cc2)c1`, it took 16 µM to reach half-maximal inhibition in assay [1] (IC50).
The compound `COc1ccc2cc(S(=O)(=O)Nc3ccc(-c4cccc([N+](=O)[O-])c4)cc3)ccc2c1` returned an IC50 in assay [1] of 6.9 µM.
Consider `COc1ccc2cc(C(=O)Nc3ccc(-c4cccc([N+](=O)[O-])c4)cc3)ccc2c1`, for which the IC50 is 2.6 µM in assay [1], 31 µM against Plasminogen, 8.6 µM in assay [2] and greater than 62 µM at Prothrombin.
With `N=C(N)c1ccc2cc(C(=O)Nc3ccccc3)ccc2c1`, the IC50 in assay [1] came to 13 µM; against Plasminogen it was 22 µM; in assay [2], 125 µM; on Prothrombin, 56 µM. Moreover, in assay [3], the Ki was determined as 1.9 µM.
With `COc1ccc(-c2ccc(NC(=O)c3ccc4cc(C(N)=O)ccc4c3)cc2OC)cc1`, the results for the IC50 in assay [1] and in assay [2] were 6.4 µM and 9.7 µM, respectively.
For the compound `COc1ccc2cc(S(=O)(=O)Nc3ccc(-c4cccc(N)c4)cc3)ccc2c1`, the midpoint of inhibition in assay [1], the IC50, lay at 62 µM.
The compound `COC(=O)c1ccc2cc(C(=O)Nc3ccccc3)ccc2c1` had an IC50 in assay [1] greater than 62 µM.
Same read-out and setting: in the case of `O=C(Nc1ccccc1)c1ccc2ccccc2c1` it was greater than 62 µM.
On the same count and under the same terms, then `N#Cc1ccc2cc(C(=O)Nc3ccc(-c4cccc(C(=O)O)c4)cc3)ccc2c1`, with greater than 250 µM.
For `COc1ccc2cc(C(=O)Nc3ccc(-c4cccc(C(F)(F)F)c4)cc3)ccc2c1`, the IC50 against Plasminogen is 6.5 µM; in assay [2] it was 5.3 µM; at Prothrombin it was greater than 62 µM; in assay [4] it was 2.1 µM.
The compound `COc1ccc2cc(C(=O)Nc3ccccc3)ccc2c1` gave an IC50 in assay [1] greater than 62 µM.
Same read-out and setting: then `COc1ccc(-c2ccc(NC(=O)c3ccc4cc(OC)ccc4c3)cc2)cc1`, with 12 µM.
Take `[H]/N=C(\N)c1ccc2cc(C(=O)Nc3ccc(CN)cc3)ccc2c1`: the IC50 (against Plasminogen; in assay [2]; against Prothrombin) was greater than 62 µM in each case.
Turning to `COc1ccc2cc(S(=O)(=O)Nc3ccc(-c4cccc(C(F)(F)F)c4)cc3)ccc2c1`, the IC50 in assay [1] was found to be 4.1 µM; in assay [2], 13 µM.
`NC(=O)c1ccc2cc(C(=O)Nc3ccc(-c4cccc(Cl)c4)cc3)ccc2c1` returned a concentration for half-maximal inhibition (IC50) in assay [1] of 8.1 µM.
On the same count and under the same terms, then `O=C(Nc1ccccc1)c1ccc2cc(Br)ccc2c1`, with greater than 62 µM; and `COC(=O)c1cccc(-c2ccc(NC(=O)c3ccc4ccccc4c3)cc2)c1`, with 16 µM; and `Nc1ccc2cc(C(=O)Nc3ccccc3)ccc2c1`, with greater than 62 µM.
`COC(=O)c1cccc(-c2ccc(NS(=O)(=O)c3ccc4cc(OC)ccc4c3)cc2)c1`: the IC50 at Plasminogen is greater than 62 µM; in assay [2], 26 µM; at Prothrombin, greater than 62 µM; in assay [4] it was 2.8 µM.
On to `COC(=O)c1ccc(-c2ccc(NS(=O)(=O)c3ccc4ccccc4c3)cc2)cc1`, for which inhibition in assay [1] was half-maximal at 9.8 µM (IC50).
Turning to `COC(=O)c1ccc(-c2ccc(NS(=O)(=O)c3ccc4cc(OC)ccc4c3)cc2)cc1`, half-maximal inhibition in assay [1] (IC50) required 16 µM.
`N#Cc1ccc2cc(C(=O)Nc3ccccc3)ccc2c1` showed an IC50 in assay [1] greater than 62 µM.
Regarding `NC(=O)c1ccc2cc(C(=O)Nc3ccc(-c4cccc(C(F)(F)F)c4)cc3)ccc2c1`, the IC50 against Plasminogen was 6.3 µM; in assay [2] it was 3.4 µM; against Prothrombin, greater than 62 µM; in assay [4], 2.4 µM.
In turn, `COC(=O)c1cccc(-c2ccc(NC(=O)c3ccc4cc(Br)ccc4c3)cc2)c1` displayed an IC50 in assay [1] of 11 µM.
Same read-out and setting: then `NCc1ccc(NC(=O)c2ccc3cc(C(N)=O)ccc3c2)cc1`, with 45 µM; and `COC(=O)c1cccc(-c2ccc(NC(=O)c3ccc4cc(C#N)ccc4c3)cc2)c1`, with 9 µM.
In the case of `C[C@H](NC(=O)[C@@H](CO)NS(=O)(=O)Cc1ccccc1)C(=O)NCc1ccc(C(=N)N)cc1`, the Ki in assay [2] was found to be 7.4 µM; at Prothrombin, 0.1 µM.
Turning to `COc1ccc(-c2ccc(NS(=O)(=O)c3ccc4cc(OC)ccc4c3)cc2)cc1`, half-maximal inhibition in assay [1] (IC50) required 23 µM.
As to `N=C(N)c1ccc(/C=C2/N=C(c3ccccc3)OC2=O)cc1`, the IC50 is 0.2 µM in assay [1], greater than 100 µM at Plasminogen, greater than 100 µM in assay [2] and greater than 100 µM against Prothrombin.
Take `COC(=O)c1cccc(-c2ccc(NC(=O)c3ccc4cc(C(N)=O)ccc4c3)cc2)c1`: the IC50 in assay [1] is 3.6 µM; on Plasminogen, greater than 125 µM; in assay [2] it was 11 µM; against Prothrombin it was greater than 125 µM.
In turn, `COc1ccc(-c2ccc(NC(=O)c3ccc4cc(OC)ccc4c3)cc2OC)cc1` came in with an IC50 in assay [1] greater than 31 µM.
Still for that read-out and setting: then `COc1ccc2cc(C(=O)Nc3ccc(-c4ccc(OC)c(OC)c4)cc3)ccc2c1`, with 31 µM; and `COC(=O)c1cccc(-c2ccc(NC(=O)c3ccc4cc(Cl)ccc4c3)cc2)c1`, with 7 µM.
In turn, `COc1ccc2cc(S(=O)(=O)Nc3ccc(-c4cccc(F)c4)cc3)ccc2c1` had an IC50 in assay [1] greater than 62 µM.
On to `COC(=O)c1cccc(-c2ccc(NC(=O)c3ccc4cc(OC)ccc4c3)cc2)c1`, for which the IC50 in assay [1] is 4 µM; against Plasminogen, 4 µM; in assay [2], 8.4 µM; against Prothrombin it was greater than 62 µM.
`NC(=O)c1ccc2cc(C(=O)Nc3ccccc3)ccc2c1` returned an IC50 in assay [4] of 15 µM.
For the compound `COc1ccc2cc(S(=O)(=O)Nc3ccc(-c4cccc(Cl)c4)cc3)ccc2c1`, the IC50 in assay [1] was greater than 62 µM.
In turn, `COc1ccc2cc(S(=O)(=O)Nc3ccc(-c4ccc(OC)c(OC)c4)cc3)ccc2c1` registered an IC50 in assay [1] of 8 µM.
Still for that read-out and setting: in the case of `COc1ccc2cc(S(=O)(=O)Nc3ccc(-c4ccccc4)cc3)ccc2c1` it was 31 µM.

Broadly, the IC50 is the concentration needed to halve the response being measured. By Ki is commonly meant the dissociation constant of the complex between target and ligand, obtained from inhibition or displacement.
